Where a SMILES comes first, the peptide text is derived from it.
Experiments:
Type in all cases: functional
[1] = target: T1, B2 bradykinin receptor (Homo sapiens) (UniProt P30411); assay: In vitro 50 % Maximal response in jugular vein expressing B2 receptor; conditions: Oryctolagus cuniculus
T1 sequence (whole entry): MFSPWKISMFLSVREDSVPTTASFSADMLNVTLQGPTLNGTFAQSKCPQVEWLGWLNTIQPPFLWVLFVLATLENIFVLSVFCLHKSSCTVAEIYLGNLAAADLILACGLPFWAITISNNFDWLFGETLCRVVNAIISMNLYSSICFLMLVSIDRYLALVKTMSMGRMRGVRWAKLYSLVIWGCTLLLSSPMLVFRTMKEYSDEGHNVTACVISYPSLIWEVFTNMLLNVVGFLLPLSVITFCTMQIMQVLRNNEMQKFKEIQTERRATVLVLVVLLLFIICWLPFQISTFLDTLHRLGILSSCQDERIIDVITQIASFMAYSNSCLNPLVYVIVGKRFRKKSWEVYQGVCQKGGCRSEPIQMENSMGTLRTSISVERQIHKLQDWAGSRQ
Outline: (§1)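 Isolated rabbit jugular vein strips were equilibrated about 2 h with protease inhibitor SQ 14225 (100 ng/mL) under incandescent light, with no UV. pD₂ was taken as −log of the half-maximal concentration. Relative affinity is given as percent of BK. Specificity was checked by desensitization with BK or an analogue. Antagonists were given as pA₂ from the ID₅₀ that reduces a double agonist dose to a single-dose response.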

[2] = target: T1, B2 bradykinin receptor (Homo sapiens); assay: Percent agonistic activity in rabbit jugular vein expressing B2 receptor relative to bradykinin; conditions: Oryctolagus cuniculus; outline: as §1
Oryctolagus cuniculus [3] = species: Oryctolagus cuniculus; assay: The compound was tested in vitro on rabbit aorta for residual response in presence of ultraviolet light
Outline: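 Aorta strips in cycloheximide were challenged twice with [des-Arg⁹]BK and checked with 3 µM noradrenaline and 0.2 µM [Sar¹]angiotensin II. They were then incubated with 100 µM (4'-amino)Phe plus the photolabel and irradiated 10 min around 365 nm (18 mW/cm²). This was done once or twice. Residual [des-Arg⁹]BK response at 60 min was expressed as percent of reference tissues.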

Oryctolagus cuniculus [4] = species: Oryctolagus cuniculus; assay: In vitro 50 % Maximal response in rabbit aorta expressing B1 receptor; conditions: read-out: ED50 (the source's name)
Oryctolagus cuniculus [5] = species: Oryctolagus cuniculus; assay: Competitive protection towards rabbit aorta in the presence of light
Outline: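 Rabbit aorta strips (B1), with cycloheximide 10 µg/mL present after 3 h equilibration. Tissue pretreated with 50 µM [Leu⁸,des-Arg⁹]BK before the photolabel, scavenger (4'-amino)Phe 100 µM, and 10 min irradiation around 365 nm (18 mW/cm²). Residual [des-Arg⁹]BK response read 60 min after treatment, relative to reference tissues.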

[6] = target: T2, B1 bradykinin receptor (Homo sapiens) (UniProt P46663); assay: Intrinsic activity was determined; conditions: Oryctolagus cuniculus
T2 sequence (whole entry): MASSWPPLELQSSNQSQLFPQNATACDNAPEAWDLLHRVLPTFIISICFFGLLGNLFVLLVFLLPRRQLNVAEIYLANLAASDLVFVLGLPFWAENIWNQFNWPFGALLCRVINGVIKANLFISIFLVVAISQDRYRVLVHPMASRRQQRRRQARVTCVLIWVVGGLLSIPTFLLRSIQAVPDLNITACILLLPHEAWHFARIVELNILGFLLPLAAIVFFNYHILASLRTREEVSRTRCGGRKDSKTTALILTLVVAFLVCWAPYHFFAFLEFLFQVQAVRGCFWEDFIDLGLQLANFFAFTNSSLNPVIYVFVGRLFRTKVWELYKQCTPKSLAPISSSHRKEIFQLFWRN

Row | Compound | Relative affinity [2] [%] | Alpha E [6] | other results
1 | N=C(N)NCCC[C@H](NC(=O)[C@H](Cc1ccccc1)NC(=O)[C@@H]1CCCN1C(=O)[C@H](CO)NC(=O)[C@H](Cc1cc(I)c(N)c(I)c1)NC(=O)CNC(=O)[C@@H]1CCCN1C(=O)[C@@H]1CCCN1C(=O)[C@@H](N)CCCNC(=N)N)C(=O)O (HELM PEPTIDE1{R.P.P.G.[Nc1c(I)cc(C[C@H](N[*:1])C(=O)[*:2])cc1I].S.P.F.R}$$$$V2.0) | < 0.01 | – | ED50 [1]: > 100000 nM
2 | NC(N)=NCCC[C@H](N)C(=O)N1CCC[C@H]1C(=O)N1CCC[C@H]1C(=O)NCC(=O)N[C@@H](Cc1ccccc1)C(=O)N[C@@H](CO)C(=O)N1CCC[C@H]1C(=O)N[C@@H](Cc1ccc([N+](=O)[O-])cc1)C(=O)O | – | – | Response (Oryctolagus cuniculus [3]): 76%; EC50 (Oryctolagus cuniculus [4]): > 100000 nM; Competitive protection (Oryctolagus cuniculus [5]): 75
3 | H-RPPGFSPYR-OH | 3.5 | 1 | –
4 | NC(N)=NCCC[C@H](N)C(=O)N1CCC[C@H]1C(=O)N1CCC[C@H]1C(=O)NCC(=O)N[C@@H](Cc1ccccc1)C(=O)N[C@@H](CO)C(=O)N1CCC[C@H]1C(=O)N[C@@H](CC1CCCCC1)C(=O)O (HELM PEPTIDE1{R.P.P.G.F.S.P.[Cha]}$$$$V2.0) | – | 0 | –
5 | COc1ccc(C[C@H](NC(=O)CNC(=O)[C@@H]2CCCN2C(=O)[C@@H]2CCCN2C(=O)[C@@H](N)CCCN=C(N)N)C(=O)N[C@@H](CO)C(=O)N2CCC[C@H]2C(=O)N[C@@H](Cc2ccccc2)C(=O)N[C@@H](CCCN=C(N)N)C(=O)O)cc1 (H-RPPGY(Me)SPFR-OH) | 14 | 1 | –
6 | [N-]=[N+]=Nc1ccc(/N=N/c2cc(C[C@H](NC(=O)CNC(=O)[C@@H]3CCCN3C(=O)[C@@H]3CCCN3C(=O)[C@@H](N)CCCN=C(N)N)C(=O)N[C@@H](CO)C(=O)N3CCC[C@H]3C(=O)N[C@@H](Cc3ccccc3)C(=O)O)ccc2O)cc1 (HELM PEPTIDE1{R.P.P.G.[[N-]=[N+]=Nc1ccc(/N=N/c2cc(C[C@H](N[*:1])C(=O)[*:2])ccc2O)cc1].S.P.F}$$$$V2.0) | – | 1 | Response (Oryctolagus cuniculus [3]): 69%; EC50 (Oryctolagus cuniculus [4]): 1280 nM
7 | H-RPPGFSPY-OH | – | 1 | –
8 | NC(N)=NCCC[C@H](N)C(=O)N1CCC[C@H]1C(=O)N1CCC[C@H]1C(=O)NCC(=O)N[C@@H](Cc1ccc([N+](=O)[O-])cc1)C(=O)N[C@@H](CO)C(=O)N1CCC[C@H]1C(=O)N[C@@H](Cc1ccccc1)C(=O)O | – | 1 | Response (Oryctolagus cuniculus [3]): 92%; EC50 (Oryctolagus cuniculus [4]): 437 nM
9 | NC(N)=NCCC[C@H](N)C(=O)N1CCC[C@H]1C(=O)N1CCC[C@H]1C(=O)NCC(=O)N[C@@H](Cc1ccccc1)C(=O)N[C@@H](CO)C(=O)N1CCC[C@H]1C(=O)N[C@@H](Cc1ccc(N)cc1)C(=O)O | – | 1 | EC50 (Oryctolagus cuniculus [4]): 4650 nM
10 | COc1ccc(C[C@H](NC(=O)CNC(=O)[C@@H]2CCCN2C(=O)[C@@H]2CCCN2C(=O)[C@@H](N)CCCN=C(N)N)C(=O)N[C@@H](CO)C(=O)N2CCC[C@H]2C(=O)N[C@@H](Cc2ccccc2)C(=O)O)cc1 (H-RPPGY(Me)SPF-OH) | – | 1 | –
11 | NC(N)=NCCC[C@H](NC(=O)[C@H](Cc1ccc(N)cc1)NC(=O)[C@@H]1CCCN1C(=O)[C@H](CO)NC(=O)[C@H](Cc1ccccc1)NC(=O)CNC(=O)[C@@H]1CCCN1C(=O)[C@@H]1CCCN1C(=O)[C@@H](N)CCCN=C(N)N)C(=O)O (HELM PEPTIDE1{R.P.P.G.F.S.P.[Nc1ccc(C[C@H](N[*:1])C(=O)[*:2])cc1].R}$$$$V2.0) | 9 | 1 | ED50 [1]: 19.5 nM
12 | H-RPPGFSPAR-OH | 0.01 | 1 | –
13 | NC(N)=NCCC[C@H](NC(=O)[C@H](Cc1cc(I)c(N)c(I)c1)NC(=O)[C@@H]1CCCN1C(=O)[C@H](CO)NC(=O)[C@H](Cc1ccccc1)NC(=O)CNC(=O)[C@@H]1CCCN1C(=O)[C@@H]1CCCN1C(=O)[C@@H](N)CCCN=C(N)N)C(=O)O (HELM PEPTIDE1{R.P.P.G.F.S.P.[Nc1c(I)cc(C[C@H](N[*:1])C(=O)[*:2])cc1I].R}$$$$V2.0) | < 0.01 | – | ED50 [1]: > 100000 nM
14 | H-RPPGASPF-OH | – | 1 | –
15 | N#[N+]c1ccc(C[C@H](NC(=O)CNC(=O)[C@@H]2CCCN2C(=O)[C@@H]2CCCN2C(=O)[C@@H](N)CCCN=C(N)N)C(=O)N[C@@H](CO)C(=O)N2CCC[C@H]2C(=O)N[C@@H](Cc2ccccc2)C(=O)O)cc1 | – | 1 | EC50 (Oryctolagus cuniculus [4]): 3750 nM
16 | COc1ccc(C[C@H](NC(=O)[C@@H]2CCCN2C(=O)[C@H](CO)NC(=O)[C@H](Cc2ccccc2)NC(=O)CNC(=O)[C@@H]2CCCN2C(=O)[C@@H]2CCCN2C(=O)[C@@H](N)CCCN=C(N)N)C(=O)O)cc1 (H-RPPGFSPY(Me)-OH) | – | 1 | –
17 | H-RPPGASPFR-OH | 0.1 | 1 | –
18 | H-RPPGYSPF-OH | – | 1 | EC50 (Oryctolagus cuniculus [4]): 869 nM
19 | H-RPPGLSPFR-OH | 8 | 1 | –
20 | COc1ccc(C[C@H](NC(=O)[C@@H]2CCCN2C(=O)[C@H](CO)NC(=O)[C@H](Cc2ccccc2)NC(=O)CNC(=O)[C@@H]2CCCN2C(=O)[C@@H]2CCCN2C(=O)[C@@H](N)CCCN=C(N)N)C(=O)N[C@@H](CCCN=C(N)N)C(=O)O)cc1 (H-RPPGFSPY(Me)R-OH) | 65 | 1 | –
21 | NC(N)=NCCC[C@H](NC(=O)[C@H](Cc1ccccc1)NC(=O)[C@@H]1CCCN1C(=O)[C@H](CO)NC(=O)[C@H](Cc1ccc(N)cc1)NC(=O)CNC(=O)[C@@H]1CCCN1C(=O)[C@@H]1CCCN1C(=O)[C@@H](N)CCCN=C(N)N)C(=O)O (HELM PEPTIDE1{R.P.P.G.[Nc1ccc(C[C@H](N[*:1])C(=O)[*:2])cc1].S.P.F.R}$$$$V2.0) | 3 | 1 | ED50 [1]: 57 nM

Further lines, with some results ahead:

Row | Relative affinity [2] [%] | Alpha E [6] | Compound | other results
22 | – | 1 | NC(N)=NCCC[C@H](N)C(=O)N1CCC[C@H]1C(=O)N1CCC[C@H]1C(=O)NCC(=O)N[C@@H](Cc1ccccc1)C(=O)N[C@@H](CO)C(=O)N1CCC[C@H]1C(=O)N[C@@H](Cc1ccccc1)C(=O)O | Response (Oryctolagus cuniculus [3]): 85%; EC50 (Oryctolagus cuniculus [4]): 68 nM
23 | – | 0 | CC(C)C[C@H](NC(=O)[C@@H]1CCCN1C(=O)[C@H](CO)NC(=O)[C@H](Cc1ccccc1)NC(=O)CNC(=O)[C@@H]1CCCN1C(=O)[C@@H]1CCCN1C(=O)[C@@H](N)CCCN=C(N)N)C(=O)O | –
24 | 0.04 | – | H-RPPGFSPDR-OH | –
25 | 0.1 | 1 | H-RPPGFSPLR-OH | –
26 | – | 1 | NC(N)=NCCC[C@H](N)C(=O)N1CCC[C@H]1C(=O)N1CCC[C@H]1C(=O)NCC(=O)N[C@@H](CC1CCCCC1)C(=O)N[C@@H](CO)C(=O)N1CCC[C@H]1C(=O)N[C@@H](Cc1ccccc1)C(=O)O (HELM PEPTIDE1{R.P.P.G.[Cha].S.P.F}$$$$V2.0) | –
27 | 0.3 | 1 | H-RPPGYSPFR-OH | –
28 | 23 | 1 | NC(N)=NCCC[C@H](NC(=O)[C@H](Cc1ccccc1)NC(=O)[C@@H]1CCCN1C(=O)[C@H](CO)NC(=O)[C@H](CC1CCCCC1)NC(=O)CNC(=O)[C@@H]1CCCN1C(=O)[C@@H]1CCCN1C(=O)[C@@H](N)CCCN=C(N)N)C(=O)O (HELM PEPTIDE1{R.P.P.G.[Cha].S.P.F.R}$$$$V2.0) | –
29 | – | 1 | H-RPPGLSPF-OH | –
30 | – | 1 | NC(N)=NCCC[C@H](N)C(=O)N1CCC[C@H]1C(=O)N1CCC[C@H]1C(=O)NCC(=O)N[C@@H](Cc1ccc(N)cc1)C(=O)N[C@@H](CO)C(=O)N1CCC[C@H]1C(=O)N[C@@H](Cc1ccccc1)C(=O)O | EC50 (Oryctolagus cuniculus [4]): 5460 nM
31 | 0.08 | – | H-RPPGDSPFR-OH | –
32 | – | 0 | H-RPPGFSPA-OH | –
33 | – | 1 | [N-]=[N+]=Nc1ccc(C[C@H](NC(=O)CNC(=O)[C@@H]2CCCN2C(=O)[C@@H]2CCCN2C(=O)[C@@H](N)CCCN=C(N)N)C(=O)N[C@@H](CO)C(=O)N2CCC[C@H]2C(=O)N[C@@H](Cc2ccccc2)C(=O)O)cc1 | Response (Oryctolagus cuniculus [3]): 90%; EC50 (Oryctolagus cuniculus [4]): 461 nM
34 | 23 | 1 | NC(N)=NCCC[C@H](NC(=O)[C@H](CC1CCCCC1)NC(=O)[C@@H]1CCCN1C(=O)[C@H](CO)NC(=O)[C@H](Cc1ccccc1)NC(=O)CNC(=O)[C@@H]1CCCN1C(=O)[C@@H]1CCCN1C(=O)[C@@H](N)CCCN=C(N)N)C(=O)O (HELM PEPTIDE1{R.P.P.G.F.S.P.[Cha].R}$$$$V2.0) | –

Reference: ChEMBL document CHEMBL1121899, “Biological activities of photoaffinity labeling analogues of kinins and their irreversible effects on kinin receptors” (1981)
